# ChEMBL document CHEMBL1123623, “Synthesis of some [N-(2-haloalkyl)amino]tetralin derivatives as potential irreversible labels for bovine anterior pituitary D2 dopamine receptors” (J Med Chem, 1987)
# Legend:
# D(2) dopamine receptor [1] = molecular target: T1, D(2) dopamine receptor (Bos taurus, UniProt P20288); experiment: Ability to displace [3H]spiperone binding from anterior pituitary Dopamine receptor D2 in the absence of GTP; NA means inactive
# In short: (§1)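 Bovine anterior pituitary membranes; displacement of [3H]spiperone (ca. 500 pM) with no GTP added. Specific binding defined with 3.3 μM (+)-butaclamol; buffer with 0.1% ascorbic acid in place of dithiothreitol. Triplicate points; IC50 corrected for [3H]spiperone concentration, plus pseudo Hill coefficient. Mean ± SEM (n ≥ 3) or mean ± range (n = 2).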
# D(2) dopamine receptor [2] = molecular target: T1, D(2) dopamine receptor; experiment: Ability to displace [3H]spiperone binding from anterior pituitary Dopamine receptor D2 in the absence of GTP; in short: as §1
# D(2) dopamine receptor [3] = molecular target: T1, D(2) dopamine receptor; experiment: Ability to displace [3H]spiperone binding from anterior pituitary Dopamine receptor D2 in the presence of 100 uM GTP
# In short: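 [3H]spiperone (ca. 500 pM) displacement in bovine anterior pituitary membranes in the presence of 100 μM GTP. Nonspecific binding set with 3.3 μM (+)-butaclamol; 0.1% ascorbic acid replaced dithiothreitol. Points in triplicate; IC50 corrected for radioligand concentration, with pseudo Hill coefficient. Mean ± SEM (n ≥ 3) or mean ± range (n = 2).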
# T1 sequence (P20288 whole entry): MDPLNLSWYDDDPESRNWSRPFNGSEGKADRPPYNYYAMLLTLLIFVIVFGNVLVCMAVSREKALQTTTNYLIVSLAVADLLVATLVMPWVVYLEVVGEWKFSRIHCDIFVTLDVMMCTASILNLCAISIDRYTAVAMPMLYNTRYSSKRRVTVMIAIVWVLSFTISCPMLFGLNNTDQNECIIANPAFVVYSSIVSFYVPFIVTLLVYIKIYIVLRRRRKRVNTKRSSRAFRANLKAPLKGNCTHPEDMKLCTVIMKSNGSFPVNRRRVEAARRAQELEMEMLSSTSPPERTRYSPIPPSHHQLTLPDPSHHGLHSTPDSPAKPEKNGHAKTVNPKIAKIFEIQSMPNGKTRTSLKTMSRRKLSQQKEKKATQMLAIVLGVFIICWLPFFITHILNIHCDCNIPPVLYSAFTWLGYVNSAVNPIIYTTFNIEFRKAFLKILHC
Structure (SMILES),IC50 (D(2) dopamine receptor [1]),IC50 (D(2) dopamine receptor [2]),IC50 (D(2) dopamine receptor [3])
CCCN(CCCl)C1CCc2cc(OC)c(OC)cc2C1.Cl (stereo not given),Not Active,,
CCCN(CCO)C1CCc2cc(O)c(O)cc2C1 (stereo not given),,0.42 µM,2.42 µM
CCCN(CCBr)C1CCc2cc(O)c(O)cc2C1 (stereo not given),,1.97 µM,> 100 µM
Oc1cc2c(cc1O)CC(NCCCl)CC2 (stereo not given),,0.3 µM,> 100 µM
CCCN(CCCl)C1CCc2cc(O)c(O)cc2C1 (stereo not given),,0.076 µM,0.26 µM
Br.CCCN(CC(C)Br)C1CCc2cc(O)c(O)cc2C1 (stereo not given),Not Active,,
COc1cc2c(cc1OC)CC(NC(=O)CCl)CC2 (stereo not given),Not Active,,
O=C(CCl)NC1CCc2cc(O)c(O)cc2C1 (stereo not given),Not Active,,
CC(Br)CNC1CCc2cc(O)c(O)cc2C1 (stereo not given),,0.3 µM,1.01 µM
CN(CCCl)C1CCc2cc(O)c(O)cc2C1 (stereo not given),,1.82 µM,3.72 µM
CCCN(CCO)C1CCc2cc(OC)c(OC)cc2C1 (stereo not given),Not Active,,
CN(CCCl)C1CCc2c(ccc(O)c2O)C1 (stereo not given),,32.2 µM,> 100 µM
COc1cc2c(cc1OC)CC(NCCCl)CC2.Cl (stereo not given),Not Active,,
Oc1cc2c(cc1O)CC(NCCBr)CC2 (stereo not given),,0.17 µM,0.42 µM
COc1cc2c(cc1OC)CC(NCCO)CC2.Cl (stereo not given),Not Active,,
CCCN(C(=O)CCl)C1CCc2cc(OC)c(OC)cc2C1 (stereo not given),Not Active,,
CN(CCCl)C1CCc2cc(O)ccc2C1 (stereo not given),,2.97 µM,
